PglD DTNB – C. jejuni PglD acetyltransferase inhibitors, primary screen, biochemical, DTNB colorimetric, single point | AID 602405, 2012 | 360,000 tested, 0.098% active | inhibition, % at 12.5 µM | purified PglD enzyme, DTNB colorimetric CoA detection | UDP-N-acetylbacillosamine N-acetyltransferase PglD (Campylobacter jejuni); in the data active = inhibition above about 16%, passing the limit was not always enough
rRNA inh HTS – reduced GFP signal of wild-type E. coli, primary screen, bacterial rRNA inhibitor project, GFP/RFP fluorescence, OD600, single point. E. coli WT GFP vs humanized-ribosome RFP mutants, 24 h; stronger effect = lower value; DMSO median 0, no signal -100. GFP signal change (wild-type ribosome), % (no concentration beside the values). 350,000 tested, 1.6% active. AID 720706, 2013;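 active = significant combined selectivity score with lowered wild-type GFP, culture density cut under 30%, mutant RFP and density less affected; inactive = any of these conditions unmet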
RAD52 inh – RAD52 DNA annealing inhibitors, primary screen, biochemical, FRET, single point, set 2. DNA repair protein RAD52 homolog (Homo sapiens), P43351. recombinant RAD52 DNA annealing, FRET fluorescence. inhibition, % at 18.7 µM. 360,000 tested, 0.46% active;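 active = every replicate showing at least 50% inhibition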
RAD54 branch – inhibitors of human RAD54 branch migration, primary screen, biochemical, fluorescence, single point; 360,000 tested, 0.14% active; inhibition, % at 10.4 µM; RAD54 Holliday junction branch migration, FAM/BHQ fluorescence; DNA repair and recombination protein RAD54-like (Homo sapiens), Q92698;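 active = mean normalized replicate activity at least 40 and at least half of replicates scoring 40 or more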;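 also: 0% = median of neutral control wells and 100% = median of positive control wells; inhibitors cause a drop in the FAM fluorescence signal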
Target sequence (Q92698 whole entry, looked up): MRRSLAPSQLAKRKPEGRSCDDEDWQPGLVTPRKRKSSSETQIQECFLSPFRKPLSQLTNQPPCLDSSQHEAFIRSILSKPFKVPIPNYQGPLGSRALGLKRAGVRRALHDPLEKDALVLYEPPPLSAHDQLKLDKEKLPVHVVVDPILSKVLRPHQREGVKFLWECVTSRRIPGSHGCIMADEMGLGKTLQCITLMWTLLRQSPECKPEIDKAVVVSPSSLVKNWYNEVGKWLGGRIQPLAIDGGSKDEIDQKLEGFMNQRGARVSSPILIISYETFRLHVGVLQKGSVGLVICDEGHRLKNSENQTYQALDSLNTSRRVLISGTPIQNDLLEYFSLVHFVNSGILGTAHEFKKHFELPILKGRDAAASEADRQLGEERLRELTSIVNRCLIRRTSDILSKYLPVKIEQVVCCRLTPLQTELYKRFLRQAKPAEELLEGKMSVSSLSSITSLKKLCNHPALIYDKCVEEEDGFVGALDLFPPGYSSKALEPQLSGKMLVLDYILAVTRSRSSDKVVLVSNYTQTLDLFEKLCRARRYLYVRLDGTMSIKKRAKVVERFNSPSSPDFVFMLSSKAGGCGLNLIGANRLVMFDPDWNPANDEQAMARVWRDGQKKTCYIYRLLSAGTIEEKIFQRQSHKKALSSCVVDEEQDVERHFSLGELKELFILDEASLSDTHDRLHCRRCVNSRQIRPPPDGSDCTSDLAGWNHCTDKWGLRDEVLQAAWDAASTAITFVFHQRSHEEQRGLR
Cneo AK release – Cryptococcus neoformans cell lysis inducers, primary screen, AK release luminescence, single concentration | lysis activity, % at 15 µM | C. neoformans lysis, adenylate kinase release luminescence, 4 h; normalised: neutral wells 0, clomiphene wells 100 | 360,000 tested, 0.2% active;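 active = mean lysis activity across replicates of at least 80%, whatever share of replicates individually reach that level; inactive = mean lysis activity below 80%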
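Signal: Adenylate kinase release luminescence | Assay system: Log-phase Cryptococcus neoformans yeast cells | Input: Cells at 5 × 10^6 per mL | Buffer or medium: Fresh YPD growth medium | Compound: Single dose | Schedule: Static 4 h at 37 °C with compound, 1 h detection | Controls: Clomiphene | Read-out: Luminescence rise reflecting yeast cell lysis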
* marks the source's active call; other numbers are inactive results; . = no result shown. An excerpt weighted towards active compounds, which were near 1.9% of everything screened.

SMILES	PglD DTNB	rRNA inh HTS	RAD52 inh	RAD54 branch	Cneo AK release
Cc1cc(Br)ccc1NC(=O)c1ccco1	-1	-22*	-21	-11	0
Cc1ccccc1N1C(=O)C(Cc2ccc(F)cc2)S/C1=C(\C#N)C(N)=O (configuration not stated)	0	-31*	-49	-8	1
N#C[C@@H]1[C@H](c2ccc(-c3ccc(F)cc3)cc2)[C@@H](CO)N1c1nc(-c2ccccc2)cs1	.	-4	63*	.	.
COc1ccc(C(=O)C[n+]2cccc(C)c2C)cc1[N+](=O)[O-]	.	8	-12	.	.
C[C@@H]1CN([C@H](C)CO)C(=O)CCCn2cc(nn2)CO[C@H]1CN(C)C(=O)Nc1ccc(N2CCN(C)CC2)cc1	2	-1	62*	8	-4
CC(C)NC(=O)Nc1ccc2c(c1)C(=O)N([C@@H](C)CO)C[C@@H](C)[C@@H](CN(C)Cc1ccc3c(c1)OCO3)OCCCC[C@@H](C)O2	-1	-2	-3	-3	1
C=CCNc1nc(NCc2ccc(NC(C)=O)cc2)c2sc(-c3ccccc3)cc2n1	4	-57	-32	-8	-1
O=C(CCCCCn1c(=S)[nH]c2ccc(N3CCOCC3)cc2c1=O)NCc1ccc(Cl)cc1	-2	-24*	-6	-4	3
CCC(=O)N(C)C[C@@H]1Oc2cc(C#CC(C)(C)O)ccc2S(=O)(=O)N([C@@H](C)CO)C[C@H]1C	-8	4	6	6	93*
COC(=O)c1ccsc1NC(=O)c1ccco1	-3	8	-35	6	-4
CS(=O)(=O)N1C[C@H](O)COC[C@@H]2O[C@@H](CC(=O)NCc3ccc(-c4ccccc4)cc3)CC[C@H]21	2	-1	78*	7	-2
COc1ccc(CN(C)C[C@@H]2Oc3ccc(NC(=O)Nc4ccccc4)cc3C(=O)N([C@H](C)CO)C[C@H]2C)cc1	7	-2	22	57*	0
CCOC(=O)c1cccc(S(=O)(=O)N(CCO)Cc2cc3cc(OC)ccc3[nH]c2=O)c1	-4	-18*	-17	4	12
Oc1ccc(Br)cc1-c1ccnn1-c1ccccc1	-7	-39*	-6	6	1
COc1ccc(N2CCN(C(=O)c3ccccc3Br)CC2)c([N+](=O)[O-])c1	.	-17	-6	.	.
CC(=O)NC(c1ccc(C)cc1)c1cc([N+](=O)[O-])c2cccnc2c1O (configuration not stated)	.	-25*	-39	.	.
Cc1ccc(-c2csc3nc(C(C)C)oc(=O)c23)c(C)c1	0	-24*	-3	-9	0
Cc1cc(NC(=S)Nc2cccnc2)ccc1Br	6	-46*	-21	-3	-1
CCCC#Cc1ccc([C@@H]2[C@@H](CO)N3C(=O)CN(C(=O)Nc4cc(F)ccc4F)C[C@H]23)cc1	.	0	.	.	.
Cc1ccc(S(=O)(=O)N[C@H]2C=C[C@@H](CC(=O)N3CCC(Cc4ccccc4)CC3)O[C@H]2CO)cc1	1	-1	-5	-7	85*
O=C(C[C@H]1CC[C@@H](NC(=O)C2CCC2)[C@@H](CO)O1)Nc1nccs1	0	2	4	-5	19
Cc1ccc(S(=O)(=O)NN2C(=O)/C(=C/c3ccc(F)cc3)SC2=S)cc1	-2	9	-14	5	0
CC(C)CC#Cc1ccc2c(c1)O[C@H](CN(C)C(=O)CC1CC1)[C@H](C)CN([C@@H](C)CO)S2(=O)=O	-3	-10	15	-9	-2
C[C@H](CO)N1C[C@H](C)[C@@H](CN(C)Cc2ccc(C(=O)O)cc2)OCc2ccccc2-c2c(n(C)c3ccccc23)C1=O	-2	-1	5	11	-1
O=C(C[C@@H]1CC[C@H]2[C@@H](COC[C@H](O)CN2S(=O)(=O)c2ccccc2)O1)NCc1ccc(-c2ccccc2)cc1	-1	-5	80*	-7	2
COc1ccc(/C(N)=N/OC(=O)Cc2ccc(OC)c(OC)c2)cc1	0	-26*	-11	6	-6
O=C1Oc2ccccc2C(=O)/C1=C\N1CCN(c2ccccc2)CC1	.	-33*	-23	.	.
CCn1c(C)nc2cc(C(=O)N/N=C/c3ccc(OC)c(O)c3)ccc21	.	-23*	-6	.	.

Screens from PubChem BioAssay.
